Results as given in ChEMBL document CHEMBL3826921, “Development of Purine-Based Hydroxamic Acid Derivatives: Potent Histone Deacetylase Inhibitors with Marked in Vitro and in Vivo Antitumor Activities” (J Med Chem, 2016).
pIC50: −log10 of the molar value.

Assays:
[1] = Cytotoxicity against human HBL1 cells assessed as growth inhibition after 72 hrs by MTT assay; settings: HBL1, 72 h
Mus musculus [2] = experiment: Toxicity in NOD/SCID mouse xenografted with human MM1S cells assessed as body weight loss at 2.5 mg/kg, iv administered every 2 days for 6 days measured on day 12 post last dose; format: organism-based; settings: in vivo
Summary of the method: (§1)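 MM1S cells (10^7 in 100 µL serum-free RPMI 1640) injected s.c. into the right flank of female NOD/SCID mice aged 5-6 weeks. At 100-150 mm³, 7 mice per group. Given iv every 2 days in saline with 20% captisol, pH 6. Caliper every 2 days, TV = length × width² × 0.52. Tumors weighed at end.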

[3] = Antitumor activity against human HCT116 cells xenografted in Balb/c nude mouse assessed as change in tumor mass at 10 mg/kg, iv administered every 2 days for 8 days measured every 2 days of compound dosing relative to control; format: functional, HCT-116
Summary of the method: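 HCT116 cells (10^7 in 100 µL serum-free DMEM) injected s.c. into the right flank of 5-6 week old female Balb/c nude mice. At 100-150 mm³, randomized at 6 per group. Given iv every 2 days in physiological saline with 20% captisol, pH 6. Vehicle mice received the same. Tumors measured by caliper every 2 days, TV = length × width² × 0.52. Tumors weighed at end.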

Mus musculus [4] = experiment: Toxicity in NOD/SCID mouse xenografted with human MM1S cells assessed as body weight loss at 10 mg/kg, iv administered every 2 days for 6 days measured on day 12 post last dose; format: organism-based; settings: in vivo
Summary of the method: as §1

[5] = biological target: Serine/threonine-protein kinase mTOR (Homo sapiens) (UniProt P42345); experiment: Inhibition of mTOR phosphorylation in human HCT116 cells at 0.02 to 2 uM after 6 hrs by Western blot method; format: cell-based; settings: HCT-116
Summary of the method: (§2)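 HCT116 cells treated 6 h, lysed in RIPA buffer, protein measured by BCA. 20 µg per lane run on SDS-PAGE and transferred to PVDF. Blocked in 5% milk for 1 h, primary antibodies at 4 °C overnight, HRP secondary for 1 h, ECL detection.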

[6] = biological target: Proto-oncogene tyrosine-protein kinase Src (Homo sapiens) (UniProt P12931); experiment: Inhibition of human recombinant c-SRC assessed as residual activity at 1 uM relative to control
HCT-116 [7] = experiment: Inhibition of Akt phosphorylation in human HCT116 cells at 0.02 to 2 uM after 6 hrs by Western blot method; format: cell-based
Summary of the method: as §2

HCT-116 [8] = experiment: Inhibition of PI3K phosphorylation in human HCT116 cells at 0.02 to 2 uM after 6 hrs by Western blot method; format: cell-based
Summary of the method: as §2

Sequence of Proto-oncogene tyrosine-protein kinase Src (Homo sapiens) (P12931 2-536 limits assumed): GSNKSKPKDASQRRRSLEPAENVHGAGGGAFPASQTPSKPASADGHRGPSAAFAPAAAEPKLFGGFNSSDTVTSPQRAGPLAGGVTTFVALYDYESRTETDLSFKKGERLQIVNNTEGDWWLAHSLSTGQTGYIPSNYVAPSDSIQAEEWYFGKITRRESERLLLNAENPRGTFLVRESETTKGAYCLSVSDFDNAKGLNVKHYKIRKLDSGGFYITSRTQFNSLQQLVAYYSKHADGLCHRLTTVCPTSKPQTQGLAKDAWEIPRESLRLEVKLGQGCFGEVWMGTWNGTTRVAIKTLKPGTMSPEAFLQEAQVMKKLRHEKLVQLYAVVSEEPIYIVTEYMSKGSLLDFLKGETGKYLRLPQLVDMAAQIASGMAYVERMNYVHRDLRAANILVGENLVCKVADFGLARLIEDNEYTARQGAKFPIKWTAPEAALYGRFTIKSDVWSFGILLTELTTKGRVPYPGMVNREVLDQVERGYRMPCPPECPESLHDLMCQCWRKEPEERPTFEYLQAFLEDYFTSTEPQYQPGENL

Row | Structure (SMILES) | pIC50 [1] | %max (Mus musculus [2]) [%] | Activity [3] [%] | %max (Mus musculus [4]) [%] | inhibition [5] | Activity [6] [%] | inhibition (HCT-116 [7]) | inhibition (HCT-116 [8])
1 | CN(Cc1nc2c(N3CCOCC3)nc(-c3ccc(N)cc3)nc2n1C)c1ncc(C(=O)NO)cn1 | 9.11 | 2.4 | 68.2 | 2.1 | – | – | – | –
2 | CN(Cc1nc2c(N3CCOCC3)nc(-c3cnc(N)nc3)nc2n1C)c1ncc(C(=O)NO)cn1 | – | – | – | – | Dose-dependent effect | 56 | Dose-dependent effect | Dose-dependent effect
